# Shown are actives, neighbours in structure and some others; about 4.3% of the full set was active somewhere.
# RBBP9 inh = blocks human serine hydrolase RBBP9. AID 1515. O75884. recombinant RBBP9, FP-Rh probe fluorescence polarization. inhibition, % at 7.94 µM. 220,000 compounds, 0.2% hits;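 active = inhibition above the campaign mean of all tested compounds plus 3 SD, cut at about 14% in these data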
# Target sequence (O75884 whole entry, looked up): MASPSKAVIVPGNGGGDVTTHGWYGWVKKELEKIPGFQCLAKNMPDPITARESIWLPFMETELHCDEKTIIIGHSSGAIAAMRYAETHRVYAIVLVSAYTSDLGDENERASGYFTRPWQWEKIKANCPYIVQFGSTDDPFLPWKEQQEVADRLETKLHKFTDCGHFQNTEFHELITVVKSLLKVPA
#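 System: RBBP9 protein | Quantity: 2.5 µM RBBP9 dispensing solution, before mixing | Reagent: FP-Rh probe, 375 nM dispensing solution | Timing: Enzyme-compound preincubation 30 min, then probe labeling 45 min, 25 °C | Measured by: Fluorescence polarization | Read-out: % inhibition | Replication: One well per compound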
# ALR inh = human ALR oxidase inhibition via reduced H2O2; P55789; purified ALR, DTT oxidation, H2O2 HRP-luminol luminescence; inhibition, % (concentration not given with the values); 290,000 compounds, 3.8% hits; AID 485317;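 active = mean replicate inhibition above about 79%, with every replicate also reaching it, limit read from the data; inconclusive = only one of the two criteria met; inactive = mean below limit and not every replicate reaching it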
# UBC13 polyUb = blocks human UBC13 polyubiquitin chain formation. inhibition, % at 20 µM. 330,000 compounds, 0.47% hits. TR-FRET; in the data active = inhibition above about 45%, passing the limit was not always enough; inconclusive = no clear call, values can overlap the other calls
# Target sequence (P61088 whole entry, looked up): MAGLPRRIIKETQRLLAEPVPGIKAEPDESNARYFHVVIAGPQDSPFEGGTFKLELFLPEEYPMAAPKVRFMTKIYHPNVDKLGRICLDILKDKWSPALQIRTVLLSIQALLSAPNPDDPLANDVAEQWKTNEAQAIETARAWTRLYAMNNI
# UBC9 SUMO inh = blocks human SUMOylation mediated by UBC9 | P63279 | HTRF SUMOylation assay, SAE1/SAE2 + UBC9, in vitro | inhibition, % at 35 µM | 290,000 compounds, 0.36% hits | AID 2006; in the data active = inhibition above about 50%, passing the limit was not always enough; inconclusive = no clear call, values can overlap the other calls
# Target sequence (P63279 whole entry, looked up): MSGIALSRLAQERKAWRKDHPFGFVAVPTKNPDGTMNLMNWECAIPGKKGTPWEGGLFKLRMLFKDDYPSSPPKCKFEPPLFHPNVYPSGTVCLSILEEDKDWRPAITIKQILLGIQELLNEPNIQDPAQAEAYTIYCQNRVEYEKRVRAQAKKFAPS
# Rin1-Abl PPI inh = human Rin1-Abl interaction inhibition | P00519+Q13671 | TR-FRET Rin1/Abl binding, biochemical | inhibition, % at 7.35 µM | 360,000 compounds, 0.4% hits | AID 588664; in the data active = inhibition above about 5%, passing the limit was not always enough
# PREPL inh = inhibitors of human prolyl oligopeptidase-like enzyme PREPL | recombinant PREPL, fluorescence polarization activity-based probe | inhibition, % at 5.96 µM | 320,000 compounds, 0.68% hits | AID 2751; in the data active = inhibition above about 43%
# RBBP9 inh conf = human RBBP9 inhibition, confirmation | shares compounds with RBBP9 inh | inhibition, % at 7.94 µM | 410 compounds, 36% hits | recombinant RBBP9, FP-Rh probe fluorescence polarization | AID 1537;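 active = inhibition above the hit cutoff derived for the primary screen, cut at about 15% in these data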
# Hits are given with their value; i = inactive; ? = inconclusive; nt = no result given; + = active, no number.
SMILES,RBBP9 inh,ALR inh,UBC13 polyUb,UBC9 SUMO inh,Rin1-Abl PPI inh,PREPL inh,RBBP9 inh conf
CCn1c(C(=O)NCc2cccnc2)cc2sc(Cl)cc21,15,nt,i,i,i,i,i
O=[N+]([O-])c1ccc(C(=S)N2CCN(c3ccc(F)cc3)CC2)cc1,15,i,i,i,i,i,i
COc1ccc(OC(C)C(=O)N2CCCc3ccccc32)cc1 (centres undefined),17,i,i,i,i,i,i
CCC(=O)Nc1ccc(Nc2ccccc2)cc1,i,nt,i,i,i,i,nt
COc1cc(-n2nnnc2SCC(=O)N2CCN(c3ccc(F)cc3)CC2)c(OC)cc1Cl,16,nt,nt,i,i,nt,i
O=c1c2cc(N3CCOCC3)ccc2[nH]c(=S)n1Cc1ccccn1,15,i,i,55,i,i,i
CS(=O)(=O)N(CC(=O)Nc1cccnc1)c1ccc2c(c1)OCO2,14,i,i,i,i,i,i
COc1ccc(C(=O)N(CC(=O)NC(C)(C)C)c2ccc3c(c2)OCCO3)cc1OC,15,i,i,i,i,i,i
Cc1ccc(OCC(=O)OCC(=O)c2ccccc2)cc1C,nt,i,i,i,i,i,nt
Cc1nn(-c2ccccc2)c(C)c1NC(=O)COC(=O)/C=C/c1ccccc1,nt,i,i,nt,i,i,nt
Cc1cc(=O)[nH]c2c(N=Nc3ccc(O)cc3)c(N)nn12,23,nt,nt,i,i,nt,34
COC(=O)c1cc(NC(=O)c2cccs2)ccc1N1CCOCC1,i,i,i,i,i,i,nt
CC1=CC(=NOC(=O)/C=C/c2ccccc2)C=C(C)C1=O,17,i,i,i,i,i,79
COc1ccc(N2C[C@H](Cc3ccccc3)[C@@H](CC(=O)Nc3ccccc3)C2=O)cc1,nt,nt,nt,nt,i,nt,nt
COc1ccc(OC)c(CN2CCN(c3ccc(S(=O)(=O)N4CCCC4)cn3)CC2)c1,nt,i,i,nt,i,i,nt
O=Cc1cc(N=Nc2cccc(C(=O)O)c2)ccc1O,18,i,i,i,i,i,i
CCCc1cc(=O)oc2c(C)c(OCC(=O)Nc3cccnc3)ccc12,nt,i,i,i,i,i,nt
Cc1cccc(N2CCN(C(=O)c3cc(S(=O)(=O)N(C)C)ccc3N3CCCC3)CC2)c1C,15,i,i,i,i,i,i
O=C(NCc1ccc2c(c1)OCO2)C1CC(=O)N(c2ccc(F)cc2)C1 (centres undefined),17,nt,i,i,i,i,i
O=c1c2ccccc2sn1-c1ccccc1,51,i,i,i,i,i,50
O=C(CSc1ccc2ccccc2n1)c1ccccc1,18,nt,i,i,i,i,i
O=c1c2ccccc2[nH]c(=S)n1CCCN1CCOCC1,15,87,i,i,i,i,i
COCCN(C(=O)COc1ccccc1C#N)c1c(N)n(Cc2ccccc2)c(=O)[nH]c1=O,nt,i,i,nt,i,i,nt
O=C(CN1C2=NCCCN2c2ccccc21)c1ccc(Cl)cc1Cl,i,i,i,i,i,i,nt
O=c1ccc2[n+]([O-])c3ccc(O)cc3oc-2c1,+,nt,nt,i,i,nt,i
SMILES,RBBP9 inh,ALR inh,UBC13 polyUb,UBC9 SUMO inh,Rin1-Abl PPI inh,PREPL inh,RBBP9 inh conf
OC(CNC1Cc2ccccc2C1)COc1ccc(F)cc1 (centres undefined),15,nt,i,i,i,i,i
O=C(Cn1ccc([N+](=O)[O-])n1)N1CCCCCC1,16,i,i,i,i,i,i
Cc1ccc(N2C(=O)C3N=NN(CC(=O)N4N=C(c5ccccc5)CC4c4ccccc4)C3C2=O)cc1 (centres undefined),i,i,i,i,i,i,nt
N#Cc1c2nc3ccccc3nc2n2cc(NC(=O)c3ccc(F)cc3)ccc12,i,nt,nt,nt,i,nt,nt
COc1ccc(CNC(=O)C2CCC(CNC(=O)[C@@H]3Cc4ccccc4CN3)CC2)cc1 (some centres undefined),nt,i,i,i,i,i,nt
CNCc1ccccc1Sc1cc(O)ccc1O,18,82,i,i,i,i,84
O=C(Nc1ccccc1N1CCCC1)C1CCCO1 (centres undefined),nt,nt,i,nt,i,nt,nt
Cc1ccc(Oc2ccc(NS(=O)(=O)c3cccc(C(=O)O)c3)cc2)cc1,nt,i,i,nt,i,i,nt
Cc1ccc(N(CC(=O)N/N=C/c2cc(C)n(-c3ccccc3)c2C)S(C)(=O)=O)c(C)c1,17,i,i,i,i,i,i
CCn1c(CSc2nnc(-c3ccncc3)n2C)nc2cc(C(=O)O)ccc21,17,i,i,i,i,i,21
Cc1ccccc1-n1sc2cc(F)ccc2c1=O,63,nt,i,i,i,i,72
COc1cc(OC)c2cc(C(=O)N/N=C/c3cccc(OC)c3O)[nH]c2c1,16,i,i,i,i,i,32
COc1ccc(NC(=O)N(C)C[C@H]2OCc3cnnn3CCCC(=O)N([C@@H](C)CO)C[C@H]2C)cc1,nt,nt,nt,nt,i,nt,nt
C/C(=C\C(=O)c1cccnc1)Nc1ccc(O)cc1,43,i,i,?,i,81,i
CC1C(c2ccc3c(c2)OCO3)c2cc3c(cc2OC1N1CCOCC1)OCO3 (centres undefined),nt,nt,nt,nt,i,nt,nt
CC(=O)C(=Nc1ccccc1Cl)NNc1ccc(Cl)cc1,37,95,i,i,i,i,i
Clc1ccc(-c2nn3c(-c4ccccc4)nnc3s2)cc1,17,i,i,i,i,i,i
Nc1[nH]n(-c2ccccc2)c(=O)c1N=Nc1ccc2ncsc2c1,19,i,i,i,i,i,34
CNC(=O)C(=O)Nc1c(O)c2ccccc2[nH]c1=O,18,i,i,i,i,i,i
CCOCCCn1c(=S)[nH]c2cc(C(=O)NCC(OC)OC)ccc2c1=O,i,i,i,i,i,i,nt
CNS(=O)(=O)c1ccc2ccccc2c1,19,i,i,i,i,i,i
N#CC1=C(N)Oc2ccc3ccc(O)cc3c2C1c1ccsc1 (centres undefined),53,nt,nt,i,i,nt,47
Cc1cn([C@H]2C[C@H](O)[C@@H](/C=C/C(=O)NCCC(c3ccccc3)c3ccccc3)O2)c(=O)[nH]c1=O,nt,nt,nt,nt,i,nt,nt
O=C(COC(=O)COc1ccccc1)NC1CCCC1,nt,i,i,nt,i,i,nt
COc1ccc(C(=O)Cn2nc(CNc3ccc(Br)cc3)[n+]3c2CCCCC3)cc1,i,i,i,i,i,i,nt
SMILES,RBBP9 inh,ALR inh,UBC13 polyUb,UBC9 SUMO inh,Rin1-Abl PPI inh,PREPL inh,RBBP9 inh conf
COc1cc(CN2CCN(c3ccccc3F)CC2)cc(OC)c1O,15,i,i,i,i,i,i
Cc1cc(-c2onc(C)c2C(N)=O)no1,14,i,i,i,i,i,i
COc1ccc(C(=O)C2CCCN(Cc3ccc(Sc4nncn4C)o3)C2)cc1F (centres undefined),i,i,i,i,i,i,nt
COCCOC(=O)C1=C(C)NC(SCC(=O)NC(C)(C)C)=C(C#N)C1c1ccco1 (centres undefined),i,nt,i,i,i,nt,nt
O=C(Oc1ccc(-c2cnc3ccccc3n2)cc1)c1ccc(Br)o1,17,i,i,i,i,i,i
Cc1ccc(-c2nnc(Sc3nc4ccccc4o3)c3ccccc23)cc1,i,i,i,i,i,i,nt
COc1cccc(-c2cnc(C(O)c3ccc(Cl)cc3)[nH]2)c1 (centres undefined),nt,nt,nt,nt,i,nt,nt
